According to ChEMBL document CHEMBL3808288, “Identification and in Vivo Evaluation of Liver X Receptor β-Selective Agonists for the Potential Treatment of Alzheimer's Disease” (J Med Chem, 2016):
In brackets after ≈: the same amount, converted by molar mass. Activity calls are given as the source filed them. The rule behind the calls is not given here.

Assays:
[1] = tested on: Rhesus monkey; test: Upregulation of CETP in rhesus monkey at 20 mg/kg, po qd for 2 weeks relative to control; type: ADME, organism-based; conditions: Macaca mulatta, 336 h, read-out: FC
[2] = Half life of compound in rat; type: ADME, organism-based; conditions: in vivo
[3] = tested on: Mus musculus; test: Reversal of hyperlocomotary behavior in Tg2576 transgenic mouse at 50 mg/kg, sc administered as single dose 4 hrs before test by open field test; type: functional, organism-based
Outline: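 A single subcutaneous dose was given 4 h before the open-field locomotor test.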

[4] = Cmax in rhesus monkey at 20 mg/kg, po administered for 2 weeks; type: ADME, organism-based, Macaca mulatta; design: dose 20 mg/kg, route oral; conditions: in vivo
Outline: (§1)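 Cmax was estimated across a 2-week once-daily oral dosing study in rhesus monkeys.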

[5] = target: T1, Oxysterols receptor LXR-alpha (Homo sapiens, UniProt Q13133); test: (§2) Partial agonist activity at LXRalpha (unknown origin) expressed in human HepG2 cells co-expressing ABCA1 promoter measured after 48 hrs by cell-based transactivation assay
T1 sequence (Q13133 whole entry): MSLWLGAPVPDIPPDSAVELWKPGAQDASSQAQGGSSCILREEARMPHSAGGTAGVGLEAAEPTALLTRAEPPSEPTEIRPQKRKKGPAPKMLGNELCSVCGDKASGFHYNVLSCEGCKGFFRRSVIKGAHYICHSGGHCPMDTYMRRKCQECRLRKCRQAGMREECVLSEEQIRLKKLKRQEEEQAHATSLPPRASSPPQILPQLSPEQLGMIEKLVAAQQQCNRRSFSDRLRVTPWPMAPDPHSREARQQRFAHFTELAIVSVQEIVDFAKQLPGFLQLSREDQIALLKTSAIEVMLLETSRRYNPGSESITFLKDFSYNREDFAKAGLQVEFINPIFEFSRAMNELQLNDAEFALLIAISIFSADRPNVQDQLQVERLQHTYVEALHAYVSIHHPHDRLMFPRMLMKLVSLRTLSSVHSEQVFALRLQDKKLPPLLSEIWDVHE
Outline: (§3)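 Cell-based transactivation assay using endogenous LXRβ or LXRα. The read-out was EC50 and Emax, with Emax expressed relative to a full agonist control set at 100%.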

[6] = target: T2, Oxysterols receptor LXR-alpha (Homo sapiens) (UniProt Q13133); test: as §2; outline: as §3
T2 sequence (whole entry): T1 sequence (Q13133 whole entry)

[7] = Apparent permeability of compound in MDCK cells; type: ADME, cell-based, Canis lupus familiaris; conditions: dog
[8] = Volume of distribution at steady state in rat; type: ADME, organism-based; conditions: in vivo, read-out: Vdss
[9] = tested on: Rhesus monkey; test: Increase in LDL cholesterol level in rhesus monkey at 10 to 20 mg/kg, po qd for 2 weeks; type: ADME, organism-based, Macaca mulatta; conditions: in vivo, 336 h
Outline: (§4)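 Rhesus monkeys were dosed orally once daily for 2 weeks. LDL and HDL cholesterol were measured in serum at trough after the last dose and compared with baseline serum samples taken before dosing.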

[10] = tested on: Mus musculus; test: Activation of LXR in Tg2576 transgenic mouse assessed increase in soluble apoE level in brain at 50 mg/kg, sc dosed for 3 weeks; type: functional, organism-based
Outline: (§5)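 12-month-old Tg2576 mice were dosed subcutaneously for three weeks. Brain was assayed for ABCA1 protein, soluble apoE and DEA-soluble Aβ, and plasma and liver were assayed for triglycerides. Groups were compared with vehicle by ANOVA.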

[11] = target: T2, Oxysterols receptor LXR-alpha (Homo sapiens); test: Agonist activity at GST-tagged LXRalpha-LBD (unknown origin) by LanthaScreen TR-FRET liver X receptor coactivator assay T1317
Outline: (§6)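 Cofactor recruitment assay using the ligand binding domains of LXRβ or LXRα. The read-out was EC50 and Emax, with Emax relative to a full agonist control.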

[12] = tested on: Rhesus monkey; test: Increase in amyloid beta40 in CSF of rhesus monkey at 20 mg/kg, po administered for 2 weeks; type: functional, Macaca mulatta
[13] = target: T3, Oxysterols receptor LXR-beta (Homo sapiens) (UniProt P55055); test: Agonist activity at GST-tagged LXRbeta-LBD (unknown origin) by LanthaScreen TR-FRET liver X receptor coactivator assay relative to T1317; outline: as §6
T3 sequence (whole entry): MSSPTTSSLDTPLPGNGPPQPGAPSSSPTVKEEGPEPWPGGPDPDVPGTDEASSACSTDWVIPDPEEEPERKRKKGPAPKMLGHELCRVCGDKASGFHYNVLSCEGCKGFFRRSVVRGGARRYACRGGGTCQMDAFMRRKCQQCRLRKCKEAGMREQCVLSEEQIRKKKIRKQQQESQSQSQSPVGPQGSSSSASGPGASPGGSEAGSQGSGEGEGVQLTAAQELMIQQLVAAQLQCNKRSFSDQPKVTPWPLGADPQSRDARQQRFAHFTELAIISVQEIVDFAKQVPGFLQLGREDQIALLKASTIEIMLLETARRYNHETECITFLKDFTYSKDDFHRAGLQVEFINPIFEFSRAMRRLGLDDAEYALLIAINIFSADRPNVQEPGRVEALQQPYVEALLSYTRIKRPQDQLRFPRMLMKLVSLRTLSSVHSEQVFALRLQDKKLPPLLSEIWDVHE

[14] = tested on: Rhesus monkey; test: Increase in lipid level in serum of rhesus monkey at 10 to 20 mg/kg, po qd for 2 weeks; type: ADME, organism-based, Macaca mulatta; conditions: in vivo, 336 h
[15] = tested on: P-gp; test: Efflux ratio in MDCK cells expressing rat P-gp assessed as ratio of permeability across basolateral to apical side over apical to basolateral side; type: ADME, cell-based, Canis lupus familiaris; conditions: dog, MDCK-MDR1
[16] = Oral bioavailability in rat; type: ADME, organism-based; conditions: in vivo
[17] = tested on: Rhesus monkey; test: Increase in hepatic fat content in rhesus monkey at 10 and 20 mg/kg, po qd for 2 weeks by magnetic resonance spectroscopic imaging method relative to vehicle control; type: ADME, organism-based, Macaca mulatta; conditions: in vivo, 336 h
[18] = Volume of distribution at steady state in rhesus monkey; type: ADME, organism-based, Macaca mulatta; conditions: in vivo, read-out: Vdss
[19] = tested on: Rattus norvegicus; test: Increase in apoE level in CSF of Wistar Han rat at 100 mg/kg, sc dosed for 4 days by western blotting method; type: functional, organism-based
Outline: (§7)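 Rats were dosed subcutaneously for 4 days, and apoE and Aβ were then measured in CSF.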

[20] = tested on: Rhesus monkey; test: Decrease in ratio of HDL to LDL level in rhesus monkey plasma at 10 to 20 mg/kg, po qd for 2 weeks; type: ADME, organism-based, Macaca mulatta; conditions: in vivo, 336 h; outline: as §4
[21] = target: T1, Oxysterols receptor LXR-alpha; test: (§8) Partial agonist activity at GST-tagged LXRalpha-LBD (unknown origin) by LanthaScreen TR-FRET liver X receptor coactivator assay; outline: as §6
[22] = target: T2, Oxysterols receptor LXR-alpha (Homo sapiens); test: as §8; outline: as §6
[23] = Cmax in rhesus monkey at 10 mg/kg, po administered for 2 weeks; type: ADME, organism-based, Macaca mulatta; design: dose 10 mg/kg, route oral; conditions: in vivo; outline: as §1
[24] = Protein binding in rat plasma; type: ADME, cell-free; conditions: read-out: PPB (converted)
[25] = tested on: Mus musculus; test: Toxicity in Tg2576 transgenic mouse assessed as change in liver triglyceride level at 50 mg/kg, sc dosed for 3 weeks; type: organism-based; conditions: in vivo, 504 h; outline: as §5
[26] = tested on: Mus musculus; test: Reversal of hyperlocomotary behavior in Tg2576 transgenic mouse at 50 mg/kg, sc dosed for 16 days by open field test; type: functional, organism-based
Outline: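 Mice from the three-week subcutaneous study were tested in the open field for locomotor activity after 16 days of dosing. Wild-type mice were included for comparison.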

[27] = tested on: Rattus norvegicus; test: Increase in amyloid beta level in CSF of Wistar Han rat at 100 mg/kg, sc dosed for 4 days by western blotting method; type: functional, organism-based; outline: as §7
[28] = Half life of compound in rhesus monkey; type: ADME, organism-based, Macaca mulatta; conditions: in vivo
[29] = Oral bioavailability in rhesus monkey; type: ADME, organism-based, Macaca mulatta; conditions: in vivo
[30] = tested on: Mus musculus; test: Toxicity in Tg2576 transgenic mouse assessed as change in plasma triglyceride level at 50 mg/kg, sc dosed for 3 weeks; type: organism-based; conditions: in vivo, 504 h; outline: as §5
[31] = tested on: Mus musculus; test: Activation of LXR in Tg2576 transgenic mouse assessed increase in brain ABCA1 level at 50 mg/kg, sc dosed for 3 weeks by western blotting method; type: functional, organism-based; outline: as §5
[32] = tested on: P-gp; test: Efflux ratio in MDCK cells expressing human P-gp assessed as ratio of permeability across basolateral to apical side over apical to basolateral side; type: ADME, cell-based, Canis lupus familiaris; conditions: dog, MDCK-MDR1
[33] = tested on: Mus musculus; test: Activation of LXR in Tg2576 transgenic mouse assessed decrease in DEA-soluble amyloid-beta level in brain at 50 mg/kg, sc dosed for 3 weeks; type: functional; conditions: 504 h; outline: as §5
[34] = tested on: Rhesus monkey; test: Increase in amyloid beta42 in CSF of rhesus monkey at 20 mg/kg, po administered for 2 weeks; type: functional, Macaca mulatta
[35] = Solubility of the compound at pH 2; type: physicochemical; conditions: buffer
[36] = tested on: Rattus norvegicus; test: Toxicity in Wistar Han rat assessed as change in plasma triglyceride level at 100 mg/kg, sc dosed for 4 days […]; type: organism-based; conditions: in vivo, 96 h
[37] = Clearance in rhesus monkey; type: ADME, organism-based, Macaca mulatta; conditions: in vivo
[38] = Ratio of drug uptake in brain to plasma in rat; type: ADME, cell-free; conditions: brain and plasma, read-out: BPR
[39] = tested on: Rattus norvegicus; test: Toxicity in Wistar Han rat assessed as change in liver triglyceride level at 100 mg/kg, sc dosed for 4 days […]; type: organism-based; conditions: in vivo, 96 h
[40] = target: T4, Oxysterols receptor LXR-beta (Homo sapiens, UniProt P55055); test: Agonist activity at GST-tagged LXRbeta-LBD (unknown origin) by LanthaScreen TR-FRET liver X receptor coactivator assay; outline: as §6
T4 sequence (P55055 whole entry): T3 sequence (whole entry)

[41] = Clearance in rat; type: ADME, organism-based; conditions: in vivo
[42] = tested on: Mus musculus; test: Toxicity in wild-type mouse assessed as effect on locomotary behavior at 50 mg/kg, sc dosed for 16 days mins by open field test; type: organism-based; conditions: in vivo, 384 h
Outline: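 Wild-type mice were part of a three-week subcutaneous dosing study that also included Tg2576 transgenic mice. Locomotor activity was scored in an open-field arena after 16 days of dosing.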

[43] = tested on: Rhesus monkey; test: Increase in apoE level in CSF of rhesus monkey at 10 and 20 mg/kg, po administered for 2 weeks by apoE ELISA relative to control; type: functional, Macaca mulatta
Outline: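 Rhesus monkeys were dosed orally once daily for 2 weeks after randomisation on baseline lipids, liver enzymes and liver fat. CSF was taken by lumbar puncture at baseline and at trough after the last dose, and apoE was measured against baseline.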

[44] = tested on: Rhesus monkey; test: Increase in lipid level in liver of rhesus monkey at 10 to 20 mg/kg, po qd for 2 weeks; type: ADME, organism-based, Macaca mulatta; conditions: in vivo, 336 h
[45] = Protein binding in rhesus monkey plasma; type: ADME, cell-free, Macaca mulatta; conditions: read-out: PPB (converted)

half-life [2]: 2.9 h | Cmax [4]: 18 µM | EC50 [5]: 830 nM | Emax [6]: 31% | Papp [7]: 24 ×10⁻⁶ cm/s | Vd [8]: 8.8 L/kg | Emax [11]: 49% | Emax [13]: 103% | efflux ratio [15]: 0.8 | bioavailability [16]: 71% | Vd [18]: 2.7 L/kg | EC50 [21]: 1900 nM | Emax [22]: 49% | Cmax [23]: 1 µM | fraction unbound [24]: 0.018 | half-life [28]: 2 h | bioavailability [29]: 77% | efflux ratio [32]: 0.6 | solubility [35]: 205 µM (≈ 106 µg/mL) | clearance [37]: 18 mL/min/kg | Kp [38]: 0.62 | EC50 [40]: 30 nM | clearance [41]: 87 mL/min/kg | fraction unbound [45]: 0.007
Structure (SMILES): CC(C)[C@@](O)(C(=O)N1CCC(C2CCN(c3ccc(C(=O)N(C)C)c(Cl)c3)CC2)CC1)C(F)(F)F
fold induction at 20 mg/kg [1]: 2.8 | Activity [3]: inactive | Activity [9]: Toxic | Activity [10]: Active | Activity [12]: 25% | Activity [14]: Non-toxic | Activity [17]: Non-toxic | Activity [19]: Active | Activity [20]: Toxic | Activity [25]: Non-toxic | Activity [26]: Active | Activity [27]: Active | Activity [30]: Non-toxic | Activity [31]: Active | inhibition in vivo at 50 mg/kg [33]: 28% | Activity [34]: 25% | Activity [36]: Non-toxic | Activity [39]: Non-toxic | Activity [42]: Non-toxic | fold change (FC) [43]: 3 | Activity [44]: Non-toxic
